Laboratory results published in ChEMBL document CHEMBL1914293, “Pharmacophore-based discovery of FXR-agonists. Part II: identification of bioactive triterpenes from Ganoderma lucidum” (Bioorg Med Chem, 2011).
The source made the active and inactive calls. The calls are words filed in the database; no cut-off is given here.

Each molecule was assayed against T1, Bile acid receptor/Retinoic acid receptor RXR-alpha (Mus musculus, UniProt P28700+Q60641) (assay: Agonist activity at full length mouse FXR/RXRalpha expressed in human HEK293 cells assessed as induction of transcriptional activity after 18 hrs by dual luciferase reporter gene assay).
T1 sequence (P28700 whole entry): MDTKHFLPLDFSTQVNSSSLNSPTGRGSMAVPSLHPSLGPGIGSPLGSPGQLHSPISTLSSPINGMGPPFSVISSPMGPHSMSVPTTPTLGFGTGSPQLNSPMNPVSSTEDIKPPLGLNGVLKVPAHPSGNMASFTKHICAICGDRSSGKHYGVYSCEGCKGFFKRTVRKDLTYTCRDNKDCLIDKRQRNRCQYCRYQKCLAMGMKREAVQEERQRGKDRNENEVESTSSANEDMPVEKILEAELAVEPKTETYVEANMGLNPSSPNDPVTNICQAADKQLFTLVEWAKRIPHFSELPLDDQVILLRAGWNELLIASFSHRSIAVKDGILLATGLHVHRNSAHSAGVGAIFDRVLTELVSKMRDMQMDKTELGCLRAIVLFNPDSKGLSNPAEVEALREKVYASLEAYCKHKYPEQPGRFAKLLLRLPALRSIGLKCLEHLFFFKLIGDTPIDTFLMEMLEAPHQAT
T1 sequence (Q60641 whole entry): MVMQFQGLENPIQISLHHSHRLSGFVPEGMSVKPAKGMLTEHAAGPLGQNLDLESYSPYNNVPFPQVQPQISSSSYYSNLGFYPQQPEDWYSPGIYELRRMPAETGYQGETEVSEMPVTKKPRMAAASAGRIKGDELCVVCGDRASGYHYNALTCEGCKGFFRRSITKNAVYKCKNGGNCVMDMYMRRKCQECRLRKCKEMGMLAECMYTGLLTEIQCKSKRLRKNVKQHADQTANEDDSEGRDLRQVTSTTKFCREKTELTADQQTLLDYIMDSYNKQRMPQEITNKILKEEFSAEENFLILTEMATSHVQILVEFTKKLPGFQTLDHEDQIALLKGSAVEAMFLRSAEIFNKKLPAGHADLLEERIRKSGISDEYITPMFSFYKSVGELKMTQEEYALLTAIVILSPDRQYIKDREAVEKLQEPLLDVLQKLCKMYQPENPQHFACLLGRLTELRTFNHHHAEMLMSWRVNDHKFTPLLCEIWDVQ
Assay type: functional, cell-based
`CC(C)[C@@H](C)/C=C/[C@@H](C)[C@H]1CC[C@@H]2[C@]1(C)CC[C@H]1[C@]23C=C[C@]2(C[C@@H](O)CC[C@]12C)OO3` [ERGOSTEROL PEROXIDE] was tested, and the EC50 was 0.85 µM.
`C/C(=C/CC[C@@H](C)[C@H]1C[C@H](O)[C@@]2(C)C3=CC[C@H]4C(C)(C)C(=O)CC[C@]4(C)C3=CC[C@]12C)C(=O)O` [GANODERIC ACID TR] showed an EC50 of over 14 µM.
In the case of `C[C@H](CCC=C(CO)CO)[C@H]1CC[C@@]2(C)C3=CC[C@H]4C(C)(C)C(=O)CC[C@]4(C)C3=CC[C@]12C` [GANODERIOL F], the EC50 is reported as 5 µM.
`C[C@H](CC[C@H](O)[C@](C)(O)CO)[C@H]1CC[C@@]2(C)C3=CC[C@H]4C(C)(C)C(=O)CC[C@]4(C)C3=CC[C@]12C` [GANODERMANONTRIOL] showed an EC50 of 2.5 µM.
`C[C@H](CC[C@H](O)C(C)(C)O)[C@H]1CC[C@@]2(C)C3=C(CC[C@]12C)[C@@]1(C)CCC(=O)C(C)(C)[C@@H]1CC3=O` [LUCIDUMOL A] gave an EC50 of over 18.6 µM.

Each molecule was assayed on HUVEC (assay: Antiinflammatory activity in human HUVEC cells assessed as inhibition of TNF-alpha-induced IL-8 mRNA expression at 5 uM for 10 mins measured after 4 hrs of LPS challenge by Q-PCR analysis).
Assay type: functional, cell-based
Procedure, shortened: (§1)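 hTERT-immortalized HUVEC (HUVECtert) were grown in M199 with 20% FBS, endothelial cell growth supplement and antibiotics. Cells were treated with compounds at 5 μM, then stimulated with TNFα (human recombinant, 100 ng/mL) or LPS (E. coli 055:B5, 300 ng/mL). IL-8 and E-selectin mRNA were measured by qPCR, normalized to β2-microglobulin (Pfaffl method), and expressed as fold over untreated control. Statistics used ANOVA with Bonferroni post-test.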
In the case of `CC(C)[C@@H](C)/C=C/[C@@H](C)[C@H]1CC[C@@H]2[C@]1(C)CC[C@H]1[C@]23C=C[C@]2(C[C@@H](O)CC[C@]12C)OO3` [ERGOSTEROL PEROXIDE], the inhibition is reported as “Active”.
With `C/C(=C/CC[C@@H](C)[C@H]1C[C@H](O)[C@@]2(C)C3=CC[C@H]4C(C)(C)C(=O)CC[C@]4(C)C3=CC[C@]12C)C(=O)O` [GANODERIC ACID TR] the inhibition was “Active”.
For `C[C@H](CCC=C(CO)CO)[C@H]1CC[C@@]2(C)C3=CC[C@H]4C(C)(C)C(=O)CC[C@]4(C)C3=CC[C@]12C` [GANODERIOL F], the inhibition was “Active”.
With `C[C@H](CC[C@H](O)[C@](C)(O)CO)[C@H]1CC[C@@]2(C)C3=CC[C@H]4C(C)(C)C(=O)CC[C@]4(C)C3=CC[C@]12C` [GANODERMANONTRIOL] the inhibition was “Active”.
With `C[C@H](CC[C@H](O)C(C)(C)O)[C@H]1CC[C@@]2(C)C3=C(CC[C@]12C)[C@@]1(C)CCC(=O)C(C)(C)[C@@H]1CC3=O` [LUCIDUMOL A] the inhibition was “Active”.

What follows are molecules tested on HUVEC (assay: Antiinflammatory activity in human HUVEC cells assessed as inhibition of LPS-induced IL-8 mRNA expression at 5 uM for 10 mins measured after 4 hrs of LPS challenge by Q-PCR analysis).
Assay type: functional, cell-based
Procedure, shortened: as §1
`CC(C)[C@@H](C)/C=C/[C@@H](C)[C@H]1CC[C@@H]2[C@]1(C)CC[C@H]1[C@]23C=C[C@]2(C[C@@H](O)CC[C@]12C)OO3` [ERGOSTEROL PEROXIDE] was tested, and the inhibition was “Active”.
With `C/C(=C/CC[C@@H](C)[C@H]1C[C@H](O)[C@@]2(C)C3=CC[C@H]4C(C)(C)C(=O)CC[C@]4(C)C3=CC[C@]12C)C(=O)O` [GANODERIC ACID TR] the inhibition was “Active”.
For `C[C@H](CCC=C(CO)CO)[C@H]1CC[C@@]2(C)C3=CC[C@H]4C(C)(C)C(=O)CC[C@]4(C)C3=CC[C@]12C` [GANODERIOL F], the inhibition was “Active”.
For `C[C@H](CC[C@H](O)[C@](C)(O)CO)[C@H]1CC[C@@]2(C)C3=CC[C@H]4C(C)(C)C(=O)CC[C@]4(C)C3=CC[C@]12C` [GANODERMANONTRIOL], the inhibition was “Active”.
`C[C@H](CC[C@H](O)C(C)(C)O)[C@H]1CC[C@@]2(C)C3=C(CC[C@]12C)[C@@]1(C)CCC(=O)C(C)(C)[C@@H]1CC3=O` [LUCIDUMOL A] was tested, and the inhibition was “Active”.

What follows are molecules tested on HUVEC (assay: Antiinflammatory activity in human HUVEC cells assessed as inhibition of TNF-alpha-induced E-selectin mRNA expression at 5 uM for 10 mins measured after 4 hrs of LPS challenge by Q-PCR analysis).
Assay type: functional, cell-based
Procedure, shortened: as §1
`CC(C)[C@@H](C)/C=C/[C@@H](C)[C@H]1CC[C@@H]2[C@]1(C)CC[C@H]1[C@]23C=C[C@]2(C[C@@H](O)CC[C@]12C)OO3` [ERGOSTEROL PEROXIDE] was tested, and the inhibition was “Active”.
In the case of `C/C(=C/CC[C@@H](C)[C@H]1C[C@H](O)[C@@]2(C)C3=CC[C@H]4C(C)(C)C(=O)CC[C@]4(C)C3=CC[C@]12C)C(=O)O` [GANODERIC ACID TR], the inhibition is reported as “Active”.
`C[C@H](CCC=C(CO)CO)[C@H]1CC[C@@]2(C)C3=CC[C@H]4C(C)(C)C(=O)CC[C@]4(C)C3=CC[C@]12C` [GANODERIOL F] was tested, and the inhibition was “Active”.
In the case of `C[C@H](CC[C@H](O)[C@](C)(O)CO)[C@H]1CC[C@@]2(C)C3=CC[C@H]4C(C)(C)C(=O)CC[C@]4(C)C3=CC[C@]12C` [GANODERMANONTRIOL], the inhibition is reported as “Active”.
In the case of `C[C@H](CC[C@H](O)C(C)(C)O)[C@H]1CC[C@@]2(C)C3=C(CC[C@]12C)[C@@]1(C)CCC(=O)C(C)(C)[C@@H]1CC3=O` [LUCIDUMOL A], the inhibition is reported as “Active”.

What follows are molecules tested on HUVEC (assay: Antiinflammatory activity in human HUVEC cells assessed as inhibition of LPS-induced E-selectin mRNA expression at 5 uM for 10 mins measured after 4 hrs of LPS challenge by Q-PCR analysis).
Assay type: functional, cell-based
Procedure, shortened: as §1
`CC(C)[C@@H](C)/C=C/[C@@H](C)[C@H]1CC[C@@H]2[C@]1(C)CC[C@H]1[C@]23C=C[C@]2(C[C@@H](O)CC[C@]12C)OO3` [ERGOSTEROL PEROXIDE] was tested, and the inhibition was “Active”.
With `C/C(=C/CC[C@@H](C)[C@H]1C[C@H](O)[C@@]2(C)C3=CC[C@H]4C(C)(C)C(=O)CC[C@]4(C)C3=CC[C@]12C)C(=O)O` [GANODERIC ACID TR] the inhibition was “Active”.
For `C[C@H](CCC=C(CO)CO)[C@H]1CC[C@@]2(C)C3=CC[C@H]4C(C)(C)C(=O)CC[C@]4(C)C3=CC[C@]12C` [GANODERIOL F], the inhibition was “Active”.
For `C[C@H](CC[C@H](O)[C@](C)(O)CO)[C@H]1CC[C@@]2(C)C3=CC[C@H]4C(C)(C)C(=O)CC[C@]4(C)C3=CC[C@]12C` [GANODERMANONTRIOL], the inhibition was “Active”.
With `C[C@H](CC[C@H](O)C(C)(C)O)[C@H]1CC[C@@]2(C)C3=C(CC[C@]12C)[C@@]1(C)CCC(=O)C(C)(C)[C@@H]1CC3=O` [LUCIDUMOL A] the inhibition was “Active”.
